Results pooled from the literature.
Lines come from different studies, so protocols differ.
Target: Receptor-interacting serine/threonine-protein kinase 2 (RIPK2, Homo sapiens, UniProt O43353)

Structure (SMILES)	assay	setting	remaining binding [%]
C[C@@H]1CCN(c2nccc(-c3cnn4ncccc34)n2)C1	binding	1 µM	91
Cc1c[nH]c2nccc(Oc3c(F)cc(Nc4cc(Cl)nc(N)n4)cc3F)c12	cell-free assay, competition with immobilised ligand	0.1 µM	92
c1cncc(-c2cccc(Nc3nccc(NC4CCCCC4)n3)c2)c1	binding, competition with immobilised ligand	10 µM	39
O=C(Nc1c[nH]nc1C(=O)NC1CCNCC1)c1cc(F)cc(F)c1	binding, competition with immobilised ligand	1 µM	53
CN([C@@H]1CCc2c(CC(=O)O)c3ccccc3n2C1)S(=O)(=O)c1ccc(F)cc1	cell-free assay, competition with immobilised ligand	1 µM	92
CN(C)c1nccc(-c2cnn3ncccc23)n1	binding	1 µM	100
O=C(c1ccc(Nc2ncc(Cl)c(-c3ccc(Cl)s3)n2)cc1)N1CCC(N2CCCC2)CC1	binding, competition with immobilised ligand	1 µM	89
Cc1cc(NC(=O)c2cccc(S(F)(F)(F)(F)F)c2)cc(-n2ccn3nc(-c4cccnc4)cc23)c1	cell-free assay, competition with immobilised ligand	1 µM	88.6
CC1CCCN1c1nccc(-c2cnn3ncccc23)n1 (stereo not shown)	binding	1 µM	89
O=C1NC(c2ccccn2)Sc2ccccc21 (stereo not shown)	cell-free assay, competition with immobilised ligand	1 µM	100
N[C@H]1CCN(c2nccc(-c3cnn4ncccc34)n2)C1	binding	1 µM	100
O=C(NCCCN1CCOCC1)c1ccc(Nc2ncc(Cl)c(-c3ccc(Cl)s3)n2)cc1	binding, competition with immobilised ligand	1 µM	100
CN(C)c1nccc(-c2cnc3ncccn23)n1	binding	1 µM	98
FC(F)(F)Oc1cccc(-c2cnc3ccc(-c4ccncc4)nn23)c1	binding, competition with immobilised ligand	5 µM	42
Nc1ncc2c(n1)-c1c([nH]c3ccc(C#CC4CC4)cc13)CCCC2	binding, competition with immobilised ligand	1 µM	100
CNC(=O)[C@@H]1CC[C@@H](n2c(-c3ccc4cnccc4c3)nc3ccc(C(=O)NCc4cccc(C(N)=O)c4)cc32)C1	binding, competition with immobilised ligand	1 µM	100
CO[C@H]1CC[C@H](CNc2ccc(S(=O)(=O)NC(=O)c3ccc(N4CCN(CC5=C(c6ccc(Cl)cc6)CC(C)(C)CC5)CC4)cc3Oc3cnc4[nH]ccc4c3)cc2[N+](=O)[O-])CC1	cell-free assay, competition with immobilised ligand	1 µM	85
O=C(NCCCN1CCOCC1)c1ccc(Nc2nccc(-c3cc4ccccc4s3)n2)cc1	binding, competition with immobilised ligand	1 µM	80
C[C@@H]1CN(c2cc(-c3nn(C)c4ccc(OC5(C)CC5)cc34)ncn2)C[C@H](C)O1	cell-free assay, competition with immobilised ligand	1 µM	100
COc1ccnn2ncc(-c3ccnc(N(C)C)n3)c12	binding	1 µM	100
CC(=O)C1=C(C)N(c2cccc(C(F)(F)F)c2)C(=O)N[C@@H]1c1ccc(C#N)nc1	cell-free assay, competition with immobilised ligand	1 µM	98.7
Cc1cnn2ncc(-c3ccnc(N(C)C)n3)c2c1	binding	1 µM	100
